The target of data set [1] is Multidrug resistance protein 1a (Rattus norvegicus) (UniProt Q6PSM0). Kind of data set: TP_TRANSPORTER: increase in Glibenclamide intracellular accumulation (Glibenclamide: 0.0525 uM, BM-223: 100 uM) in CC531mdr+ cells. It is filed as functional, cell-based. In outline: (§1)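 Confluent CC531mdr+ monolayers, held colchicine-free ≥12 h, were preincubated 10 min at 37 °C in buffer A with inhibitor or 0.1% DMSO. They were then exposed 60 min to [³H]glibenclamide (2.5 µCi/ml; 52.5 nM glibenclamide) with inhibitor. After an ice-cold buffer wash, acid extraction (0.1 N HNO₃) and scintillation counting, uptake was expressed as % of the inhibitor-free control; n≥3.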
Sequence of Multidrug resistance protein 1a (Rattus norvegicus) (Q6PSM0 as listed by the source): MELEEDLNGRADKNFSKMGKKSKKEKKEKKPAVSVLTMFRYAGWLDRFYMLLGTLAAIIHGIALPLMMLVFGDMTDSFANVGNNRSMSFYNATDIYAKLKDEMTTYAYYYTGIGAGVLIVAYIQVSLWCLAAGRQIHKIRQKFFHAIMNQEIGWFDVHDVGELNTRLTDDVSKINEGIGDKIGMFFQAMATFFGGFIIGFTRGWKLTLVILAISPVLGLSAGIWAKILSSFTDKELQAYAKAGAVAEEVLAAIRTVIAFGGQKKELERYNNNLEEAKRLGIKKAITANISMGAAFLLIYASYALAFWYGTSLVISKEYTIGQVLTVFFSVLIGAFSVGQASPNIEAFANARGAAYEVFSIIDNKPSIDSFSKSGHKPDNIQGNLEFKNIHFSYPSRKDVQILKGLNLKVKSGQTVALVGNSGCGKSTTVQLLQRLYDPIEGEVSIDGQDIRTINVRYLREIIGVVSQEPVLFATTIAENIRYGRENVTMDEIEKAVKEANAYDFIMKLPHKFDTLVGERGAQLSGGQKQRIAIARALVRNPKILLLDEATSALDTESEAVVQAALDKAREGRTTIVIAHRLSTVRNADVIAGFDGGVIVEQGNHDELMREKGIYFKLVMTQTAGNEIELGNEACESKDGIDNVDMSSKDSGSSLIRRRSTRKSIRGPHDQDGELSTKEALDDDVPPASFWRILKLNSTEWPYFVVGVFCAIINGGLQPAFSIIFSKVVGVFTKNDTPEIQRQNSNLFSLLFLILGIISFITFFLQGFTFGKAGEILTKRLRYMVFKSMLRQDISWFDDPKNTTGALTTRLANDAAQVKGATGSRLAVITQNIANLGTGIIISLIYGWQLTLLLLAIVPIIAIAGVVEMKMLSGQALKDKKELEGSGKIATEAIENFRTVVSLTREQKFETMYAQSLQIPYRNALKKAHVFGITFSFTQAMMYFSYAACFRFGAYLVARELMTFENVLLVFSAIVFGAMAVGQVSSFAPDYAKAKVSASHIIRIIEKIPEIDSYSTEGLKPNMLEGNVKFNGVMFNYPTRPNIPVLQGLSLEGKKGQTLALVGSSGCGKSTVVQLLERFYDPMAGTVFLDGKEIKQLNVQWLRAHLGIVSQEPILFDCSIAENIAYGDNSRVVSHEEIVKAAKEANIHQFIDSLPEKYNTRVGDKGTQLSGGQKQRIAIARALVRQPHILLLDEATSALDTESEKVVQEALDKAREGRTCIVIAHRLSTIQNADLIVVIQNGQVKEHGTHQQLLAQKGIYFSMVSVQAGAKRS

Data set [2] addresses T1, ATP-dependent translocase ABCB1 (Homo sapiens, UniProt P08183). The data set is described as follows: TP_TRANSPORTER: inhibition of Azidopine photoaffinity labelling (Azidopine: 0.16 uM, BM-223: 100 uM) in membranes from CEM/VBL600 cells. As to conditions: cem/vbl600, 100 µM.
The target of data set [3] is Multidrug resistance protein 1a (Rattus norvegicus) (UniProt Q6PSM0). Kind of data set: TP_TRANSPORTER: increase in Colchicine intracellular accumulation (Colchicine: 0.035 uM, BM-223: 100 uM) in CC531mdr+ cells. It counts as functional, cell-based. In outline:
(§2)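 CC531mdr+ monolayers were grown to confluence and kept colchicine-free for ≥12 h. They were preincubated 10 min at 37 °C in buffer A (pH 7.4) with inhibitor or 0.1% DMSO, then incubated 60 min in buffer A with [³H]colchicine (2.5 µCi/ml; 35 nM colchicine) plus the same additions. After an ice-cold wash, radioactivity was extracted with 0.1 N HNO₃ and counted. Accumulation is given as % of the no-inhibitor control; n≥3.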

Data set [4] has as its target T1, ATP-dependent translocase ABCB1. Kind of data set: TP_TRANSPORTER: increase in Colchicine intracellular accumulation (Colchicine: 0.0175 uM, BM-223: 100 uM) in CEM/VBL600 cells. It is filed as functional, cell-based. As to conditions: cem/vbl600, 100 µM. The procedure, abridged:
(§3)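 1.5×10⁶ viable cells were preincubated 10 min at 37 °C with inhibitor or 0.1% DMSO. [³H]colchicine (final 1.25 µCi/ml; 17.5 nM) was added for 60 min at 37 °C. Cells were pelleted at 4 °C, washed ice-cold and counted by scintillation. Uptake is given as % of the no-inhibitor control; n≥3.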

For data set [5], the target named is Multidrug resistance protein 1a (Rattus norvegicus) (UniProt Q6PSM0). The data set is described as follows: TP_TRANSPORTER: increase in Glibenclamide intracellular accumulation (Glibenclamide: 0.0525 uM, Vinblastine: 100 uM) in CC531mdr+ cells. It is filed as functional, cell-based. In outline: as §1
Data set [6] has as its target T1, ATP-dependent translocase ABCB1. The data set is described as follows: TP_TRANSPORTER: increase in Colchicine intracellular accumulation (Colchicine: 0.0175 uM, Vinblastine: 100 uM) in CEM/VBL600 cells. It counts as functional, cell-based. As to conditions: cem/vbl600, 100 µM. In outline:
as §3

The target of data set [7] is Multidrug resistance protein 1a (Rattus norvegicus) (UniProt Q6PSM0). Kind of data set: TP_TRANSPORTER: increase in Colchicine intracellular accumulation (Colchicine: 0.035 uM, Vinblastine: 100 uM) in CC531mdr+ cells. It counts as functional, cell-based. The procedure, abridged:
as §2

Data set [8] concerns the target T1, ATP-dependent translocase ABCB1. The data set is described as follows: TP_TRANSPORTER: increase in Colchicine intracellular accumulation (Colchicine: 0.0175 uM, BM-208: 100 uM) in CEM/VBL600 cells. As to conditions: cem/vbl600, 100 µM. It is filed as functional, cell-based. The procedure, abridged:
as §3

Data set [9] deals with Multidrug resistance protein 1a (Rattus norvegicus) (UniProt Q6PSM0). The data set is described as follows: TP_TRANSPORTER: increase in Colchicine intracellular accumulation (Colchicine: 0.035 uM, BM-208: 100 uM) in CC531mdr+ cells. It is filed as functional, cell-based. The procedure, abridged:
as §2

Data set [10] has the same target. Kind of data set: TP_TRANSPORTER: increase in Glibenclamide intracellular accumulation (Glibenclamide: 0.0525 uM, BM-208: 100 uM) in CC531mdr+ cells. It is filed as functional, cell-based. The procedure, abridged: as §1
The target of data set [11] is T1, ATP-dependent translocase ABCB1. Kind of data set: TP_TRANSPORTER: inhibition of Azidopine photoaffinity labelling (Azidopine: 0.16 uM, BM-208: 100 uM) in membranes from CEM/VBL600 cells. As to conditions: cem/vbl600, 100 µM.
Data set [12] addresses Multidrug resistance protein 1a (Rattus norvegicus) (UniProt Q6PSM0). Kind of data set: TP_TRANSPORTER: increase in Colchicine intracellular accumulation (Colchicine: 0.035 uM, Glibenclamide: 100 uM) in CC531mdr+ cells. It counts as functional, cell-based. In outline: as §2
The target of data set [13] is T1, ATP-dependent translocase ABCB1. The data set is described as follows: TP_TRANSPORTER: increase in Colchicine intracellular accumulation (Colchicine: 0.0175 uM, Glibenclamide: 100 uM) in CEM/VBL600 cells. It counts as functional, cell-based. As to conditions: cem/vbl600, 100 µM. The procedure, abridged: as §3

T1 sequence (P08183 whole entry): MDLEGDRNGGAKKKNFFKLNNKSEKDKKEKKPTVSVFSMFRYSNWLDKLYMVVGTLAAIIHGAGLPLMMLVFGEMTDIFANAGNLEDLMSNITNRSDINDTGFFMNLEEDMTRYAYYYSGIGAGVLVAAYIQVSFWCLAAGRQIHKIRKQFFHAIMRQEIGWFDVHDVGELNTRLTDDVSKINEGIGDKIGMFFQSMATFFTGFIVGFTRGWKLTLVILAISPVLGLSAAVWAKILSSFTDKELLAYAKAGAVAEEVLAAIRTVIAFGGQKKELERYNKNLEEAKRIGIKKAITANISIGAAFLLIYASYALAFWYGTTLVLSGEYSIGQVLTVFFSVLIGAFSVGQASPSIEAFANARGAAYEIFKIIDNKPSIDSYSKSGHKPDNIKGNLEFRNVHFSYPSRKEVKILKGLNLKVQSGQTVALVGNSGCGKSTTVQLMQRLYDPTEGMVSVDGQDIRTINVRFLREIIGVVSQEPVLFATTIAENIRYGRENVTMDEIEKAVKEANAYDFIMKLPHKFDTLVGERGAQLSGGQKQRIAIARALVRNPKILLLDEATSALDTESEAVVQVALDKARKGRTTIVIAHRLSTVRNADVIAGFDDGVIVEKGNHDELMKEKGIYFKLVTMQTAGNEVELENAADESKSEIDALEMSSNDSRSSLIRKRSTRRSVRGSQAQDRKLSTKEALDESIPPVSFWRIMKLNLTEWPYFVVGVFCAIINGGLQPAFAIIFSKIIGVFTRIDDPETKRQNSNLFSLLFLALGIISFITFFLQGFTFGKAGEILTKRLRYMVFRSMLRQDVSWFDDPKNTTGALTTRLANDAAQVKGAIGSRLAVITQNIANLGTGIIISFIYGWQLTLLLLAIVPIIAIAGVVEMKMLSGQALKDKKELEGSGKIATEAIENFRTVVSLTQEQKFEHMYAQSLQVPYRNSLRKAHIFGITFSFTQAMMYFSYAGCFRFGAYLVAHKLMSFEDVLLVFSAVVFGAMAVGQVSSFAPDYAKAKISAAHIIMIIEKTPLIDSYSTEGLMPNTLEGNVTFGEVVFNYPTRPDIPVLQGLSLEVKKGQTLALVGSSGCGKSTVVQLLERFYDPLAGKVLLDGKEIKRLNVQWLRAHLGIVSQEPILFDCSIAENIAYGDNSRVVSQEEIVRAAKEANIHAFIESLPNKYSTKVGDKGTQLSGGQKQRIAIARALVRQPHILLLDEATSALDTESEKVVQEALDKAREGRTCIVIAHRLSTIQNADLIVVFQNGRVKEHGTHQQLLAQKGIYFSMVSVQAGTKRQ

As to `COc1ccc(Cl)cc1C(=O)NCCc1ccc(S(=O)(=O)N/C(=N/C#N)NC2CCC(C)CC2)cc1` (centres undefined), the Activity entry in data set [1], in data set [2], in data set [3] and in data set [4] was “inhibitor [+]” in each case.

With `CC[C@]1(O)C[C@@H]2CN(CCc3c([nH]c4ccccc34)[C@@](C(=O)OC)(c3cc4c(cc3OC)N(C)[C@H]3[C@@](O)(C(=O)OC)[C@H](OC(C)=O)[C@]5(CC)C=CCN6CC[C@]43[C@@H]65)C2)C1` [VINBLASTINE], the Activity result in data set [5], in data set [6] and in data set [7] was “inhibitor [+]” each time.

Take `COc1ccc(CCN(C)CCCC(C#N)(c2ccc(OC)c(OC)c2)C(C)C)cc1OC` (centres undefined): in data set [5], the Activity entry is “inhibitor [+]”.

Take `COc1ccc(Cl)cc1C(=O)NCCc1ccc(S(=O)(=O)N/C(=N/C#N)NC2CCCCC2)cc1`: the Activity result in data set [8], in data set [9], in [10] and in data set [11] was “inhibitor [+]” in each case.

`COc1ccc(Cl)cc1C(=O)NCCc1ccc(S(=O)(=O)NC(=O)NC2CCCCC2)cc1` [GLYBURIDE]: the Activity entry in [12] and in [13] was “inhibitor [+]” each time.
